# Data from ChEMBL document CHEMBL1641431, “Triazoloquinazolinediones as novel high affinity ligands for the benzodiazepine site of GABA(A) receptors” (Bioorg Med Chem, 2011).
# pKi: −log10 of the molar value.
# Assays:
# [1] = Displacement of [3H]flumazenil form benzodiazepine-binding site of GABA(A) receptor in rat cortical membrane after 30 mins by glass fiber filtration assay; format: cell membranes; settings: in the assay text read “after 40 mins” for “after 30 mins”
# In short: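 Rat cortex homogenized in 30 mM Tris–HCl pH 7.4, washed by 27,000g spins, held at 37 °C for 30 min, stored at −20 °C. Membranes (1 mg original tissue/0.55 mL) in 50 mM Tris–citrate pH 7.1 with 1 nM final [3H]flumazenil, 40 min at 0–4 °C. GF/C filtration. Nonspecific binding with 1 µM clonazepam. IC50 from 4–6 concentrations; Ki = IC50/(1+L/KD).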
# Homo sapiens [2] = species on record: Homo sapiens; assay: Selectivity ratio of Ki for human recombinant alpha5beta3gamma2 GABA(A) receptor to Ki for human recombinant alpha1beta3gamma2 GABA(A) receptor
# In short: (§1)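 Ratio of the Ki at the named subtype to the Ki at α1β3γ2. Both Ki values come from [3H]flumazenil (1 nM) displacement on membranes of HEK cells with human receptors, run 40 min at 0–4 °C with GF/C filtration. Ki = IC50/(1+L/KD).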
# [3] = target: T1, GABA-A receptor; alpha-3/beta-3/gamma-2 (Homo sapiens, UniProt P18507+P28472+P34903); assay: Displacement of [3H]flumazenil human recombinant alpha3beta3gamma2 GABA(A) receptor expressed in HEK293 cells after 30 mins by glass fiber filtration assay; format: cell-based; settings: in the assay text read “after 40 mins” for “after 30 mins”
# T1 sequence (P18507 whole entry): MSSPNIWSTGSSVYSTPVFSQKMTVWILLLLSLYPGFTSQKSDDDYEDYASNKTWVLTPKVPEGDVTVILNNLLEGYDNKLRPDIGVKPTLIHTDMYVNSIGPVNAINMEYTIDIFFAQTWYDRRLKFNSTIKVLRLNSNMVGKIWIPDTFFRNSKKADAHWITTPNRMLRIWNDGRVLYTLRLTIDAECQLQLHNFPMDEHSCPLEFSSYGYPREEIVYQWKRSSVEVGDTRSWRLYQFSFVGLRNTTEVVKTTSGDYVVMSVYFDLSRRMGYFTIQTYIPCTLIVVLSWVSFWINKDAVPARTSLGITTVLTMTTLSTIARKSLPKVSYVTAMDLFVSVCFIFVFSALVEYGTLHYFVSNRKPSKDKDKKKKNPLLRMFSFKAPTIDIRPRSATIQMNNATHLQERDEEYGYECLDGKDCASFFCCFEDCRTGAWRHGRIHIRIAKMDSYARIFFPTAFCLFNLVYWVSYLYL
# T1 sequence (P28472 whole entry): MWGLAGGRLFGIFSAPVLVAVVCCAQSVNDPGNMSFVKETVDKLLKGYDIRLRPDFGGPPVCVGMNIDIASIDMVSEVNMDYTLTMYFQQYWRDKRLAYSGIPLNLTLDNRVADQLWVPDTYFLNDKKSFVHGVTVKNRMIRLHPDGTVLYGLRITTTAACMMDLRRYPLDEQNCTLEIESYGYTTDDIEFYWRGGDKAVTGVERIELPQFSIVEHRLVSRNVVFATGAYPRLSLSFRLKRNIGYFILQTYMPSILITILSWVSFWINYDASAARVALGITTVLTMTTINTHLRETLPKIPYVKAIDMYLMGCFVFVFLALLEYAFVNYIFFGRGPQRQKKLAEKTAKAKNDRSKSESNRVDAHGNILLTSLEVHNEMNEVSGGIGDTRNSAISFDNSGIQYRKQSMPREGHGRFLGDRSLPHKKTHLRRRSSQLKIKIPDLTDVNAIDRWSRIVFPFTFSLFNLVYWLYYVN
# T1 sequence (P34903 whole entry): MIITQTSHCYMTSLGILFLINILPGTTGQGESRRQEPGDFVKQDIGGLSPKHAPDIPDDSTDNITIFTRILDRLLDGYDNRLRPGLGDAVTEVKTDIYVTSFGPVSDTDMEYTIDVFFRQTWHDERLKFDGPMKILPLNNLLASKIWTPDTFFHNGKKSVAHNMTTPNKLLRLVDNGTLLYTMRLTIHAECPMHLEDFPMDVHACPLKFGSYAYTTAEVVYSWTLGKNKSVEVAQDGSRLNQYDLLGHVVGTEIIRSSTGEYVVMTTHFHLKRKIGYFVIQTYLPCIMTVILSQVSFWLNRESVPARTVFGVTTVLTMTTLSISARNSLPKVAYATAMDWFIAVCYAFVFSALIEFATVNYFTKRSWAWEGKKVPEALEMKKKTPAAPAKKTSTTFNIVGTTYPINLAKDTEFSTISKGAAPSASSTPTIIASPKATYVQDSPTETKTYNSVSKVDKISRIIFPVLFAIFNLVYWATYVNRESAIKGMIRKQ
# In short: (§2)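 HEK cell membranes carrying human receptors in 50 mM Tris–citrate pH 7.1 with 1 nM final [3H]flumazenil, incubated 40 min on ice (0–4 °C). Filtered on GF/C and washed with ice-cold buffer. Clonazepam 1 µM final defined nonspecific binding. IC50 from 4–6 test concentrations, converted by Ki = IC50/(1+L/KD). Mean ± SD of three determinations.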
# [4] = target: T2, GABA-A receptor; alpha-2/beta-3/gamma-2 (Homo sapiens, UniProt P18507+P28472+P47869); assay: Displacement of [3H]flumazenil human recombinant alpha2beta3gamma2 GABA(A) receptor expressed in HEK293 cells after 30 mins by glass fiber filtration assay; format: cell-based; settings: in the assay text read “after 40 mins” for “after 30 mins”; in short: as §2
# T2 sequence (P18507 whole entry): T1 sequence (P18507 whole entry)
# T2 sequence (P28472 whole entry): T1 sequence (P28472 whole entry)
# T2 sequence (P47869 whole entry): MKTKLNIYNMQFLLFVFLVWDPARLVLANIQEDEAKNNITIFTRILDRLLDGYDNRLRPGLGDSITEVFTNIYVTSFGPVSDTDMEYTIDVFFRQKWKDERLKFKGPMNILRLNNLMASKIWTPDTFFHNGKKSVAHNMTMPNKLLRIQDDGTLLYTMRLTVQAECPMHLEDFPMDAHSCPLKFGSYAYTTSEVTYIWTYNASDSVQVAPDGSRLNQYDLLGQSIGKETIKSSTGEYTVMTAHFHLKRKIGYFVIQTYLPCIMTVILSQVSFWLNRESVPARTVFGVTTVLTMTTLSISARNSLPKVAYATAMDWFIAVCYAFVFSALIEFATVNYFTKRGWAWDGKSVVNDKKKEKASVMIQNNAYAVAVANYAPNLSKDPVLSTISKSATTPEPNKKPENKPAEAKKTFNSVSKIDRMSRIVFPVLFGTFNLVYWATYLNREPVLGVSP
# [5] = target: T3, GABA-A receptor; alpha-1/beta-3/gamma-2 (Homo sapiens, UniProt P14867+P18507+P28472); assay: Displacement of [3H]flumazenil human recombinant alpha1beta3gamma2 GABA(A) receptor expressed in HEK293 cells after 30 mins by glass fiber filtration assay; format: cell-based; settings: in the assay text read “after 40 mins” for “after 30 mins”; in short: as §2
# T3 sequence (P14867 whole entry): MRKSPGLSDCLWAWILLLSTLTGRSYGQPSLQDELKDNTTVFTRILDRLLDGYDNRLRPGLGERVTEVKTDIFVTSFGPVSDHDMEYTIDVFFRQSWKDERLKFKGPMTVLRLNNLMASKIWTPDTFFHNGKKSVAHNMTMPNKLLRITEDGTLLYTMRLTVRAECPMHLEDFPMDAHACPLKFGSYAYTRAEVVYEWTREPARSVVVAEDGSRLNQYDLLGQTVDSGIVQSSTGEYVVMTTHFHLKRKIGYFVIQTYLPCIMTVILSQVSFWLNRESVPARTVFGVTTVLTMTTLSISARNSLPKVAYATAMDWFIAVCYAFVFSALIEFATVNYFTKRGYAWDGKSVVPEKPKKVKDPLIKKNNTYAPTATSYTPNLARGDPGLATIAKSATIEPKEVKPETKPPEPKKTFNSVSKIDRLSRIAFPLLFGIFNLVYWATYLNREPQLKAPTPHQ
# T3 sequence (P18507 whole entry): T1 sequence (P18507 whole entry)
# T3 sequence (P28472 whole entry): T1 sequence (P28472 whole entry)
# [6] = target: T4, GABA-A receptor; alpha-5/beta-3/gamma-2 (Homo sapiens, UniProt P18507+P28472+P31644); assay: Displacement of [3H]flumazenil human recombinant alpha5beta3gamma2 GABA(A) receptor expressed in HEK293 cells after 30 mins by glass fiber filtration assay; format: cell-based; settings: in the assay text read “after 40 mins” for “after 30 mins”; in short: as §2
# T4 sequence (P18507 whole entry): T1 sequence (P18507 whole entry)
# T4 sequence (P28472 whole entry): T1 sequence (P28472 whole entry)
# T4 sequence (P31644 whole entry): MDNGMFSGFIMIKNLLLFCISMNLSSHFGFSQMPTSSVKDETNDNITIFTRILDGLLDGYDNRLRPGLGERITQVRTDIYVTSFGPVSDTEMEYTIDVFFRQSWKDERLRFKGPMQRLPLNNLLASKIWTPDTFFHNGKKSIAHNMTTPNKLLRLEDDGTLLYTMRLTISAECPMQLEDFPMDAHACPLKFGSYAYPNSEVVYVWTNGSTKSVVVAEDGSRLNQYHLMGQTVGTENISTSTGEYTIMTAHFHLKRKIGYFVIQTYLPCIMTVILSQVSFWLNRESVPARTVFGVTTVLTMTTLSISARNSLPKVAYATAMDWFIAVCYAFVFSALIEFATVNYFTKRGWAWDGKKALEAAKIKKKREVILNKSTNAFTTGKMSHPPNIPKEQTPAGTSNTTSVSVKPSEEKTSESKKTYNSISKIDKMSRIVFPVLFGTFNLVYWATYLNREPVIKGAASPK
# Homo sapiens [7] = species on record: Homo sapiens; assay: Selectivity ratio of Ki for human recombinant alpha3beta3gamma2 GABA(A) receptor to Ki for human recombinant alpha1beta3gamma2 GABA(A) receptor; in short: as §1
# Homo sapiens [8] = species on record: Homo sapiens; assay: Selectivity ratio of Ki for human recombinant alpha2beta3gamma2 GABA(A) receptor to Ki for human recombinant alpha1beta3gamma2 GABA(A) receptor; in short: as §1
smiles,measurement,setting,value
Cc1ccc(-n2nc3c4cc(Cc5cccc(F)c5)ccc4[nH]c(=O)n3c2=O)cc1,pKi,[1],8.68
O=c1[nH]c2ccc(Br)cc2c2nn(-c3ccc(Cl)cc3)c(=O)n12,pKi,[1],9.22
Cc1ccc(-n2nc3c4cc(CCc5ccncc5)ccc4[nH]c(=O)n3c2=O)cc1,pKi,[1],9.77
Cc1ccc(-n2nc3c4cc(Cc5ccccc5)ccc4[nH]c(=O)n3c2=O)cc1,pKi,[1],9.00
Cc1ccc(-n2nc3c4cc(CCc5ccc(-c6ccccc6)cc5)ccc4[nH]c(=O)n3c2=O)cc1,pKi,[1],5.80
Cc1ccc(-n2nc3c4cc(CCc5ccc(Oc6ccccc6)cc5)ccc4[nH]c(=O)n3c2=O)cc1,pKi,[1],6.91
Cc1ccc(-n2nc3c4cc(CCc5ccsc5)ccc4[nH]c(=O)n3c2=O)cc1,Ratio Ki,Homo sapiens [2],26
same,pKi,[3],9.15
same,pKi,[4],8.77
same,pKi,[5],9.85
same,pKi,[1],9.03
same,pKi,[6],8.44
same,Ratio Ki,Homo sapiens [7],5
Cc1ccc(-n2nc3c4cc(CCc5ccccn5)ccc4[nH]c(=O)n3c2=O)cc1,pKi,[1],9.28
Cc1ccc(-n2nc3c4cc(CCc5cccc(O)c5)ccc4[nH]c(=O)n3c2=O)cc1,pKi,[1],7.91
Cc1ccc(-n2nc3c4cc(Br)ccc4[nH]c(=O)n3c2=O)cc1,pKi,[1],9.33
Cc1ccc(-n2nc3c4cc(C#Cc5ccccc5)ccc4[nH]c(=O)n3c2=O)cc1,pKi,[1],7.40
O=c1[nH]c2ccc(Br)cc2c2nn(-c3ccccc3)c(=O)n12,pKi,[1],9.62
Cc1ccc(-n2nc3c4cc(CCC(=O)O)ccc4[nH]c(=O)n3c2=O)cc1,pKi,[1],8.85
Cc1ccc(-n2nc3c4cc(CCc5ccccc5)ccc4[nH]c(=O)n3c2=O)cc1,pKi,[3],8.01
same,pKi,[4],7.19
same,pKi,[5],8.44
same,pKi,[1],8.40
same,pKi,[6],7.18
same,Ratio Ki,Homo sapiens [8],18
Cc1ccc(-n2nc3c4cc(Cc5ccsc5)ccc4[nH]c(=O)n3c2=O)cc1,pKi,[1],9.64
Cc1ccc(-n2nc3c4cc(CCc5cccnc5)ccc4[nH]c(=O)n3c2=O)cc1,Ratio Ki,Homo sapiens [2],13
same,pKi,[3],8.64
same,pKi,[4],8.36
same,pKi,[5],9.17
same,pKi,[1],9.70
same,pKi,[6],8.04
same,Ratio Ki,Homo sapiens [7],3
Cc1ccc2[nH]c(=O)n3c(=O)n(-c4ccccc4)nc3c2c1,pKi,[3],8.89
same,pKi,[4],9.00
same,pKi,[5],9.37
same,pKi,[1],9.21
same,Ratio Ki,Homo sapiens [8],2
O=c1[nH]c2ccc(Br)cc2c2nn(-c3ccccc3F)c(=O)n12,pKi,[1],9.70
